Test results: ChEMBL document CHEMBL4052634, “Covalent inhibitors of LgtC: A blueprint for the discovery of non-substrate-like inhibitors for bacterial glycosyltransferases” (Bioorg Med Chem, 2017)
Activity calls are given as the source filed them. No cut-off for these calls is given here.

How the values were obtained:
[1] = Inhibition of Neisseria meningitidis alpha-1,4-galactosyltransferase assessed as enzyme activity using lactose as substrate preincubated for 10 mins followed by lactose and UDP-Gal addition measured after 20 mins by malachite green dye-based assay
How it was run: (§1)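 Enzyme (DTT-activated) with MnCl2 5 mM, CIP 10 U/mL, lysozyme 1 mg/mL, 0.01% Triton, 13 mM HEPES pH 7.0 and inhibitor in DMSO (10% final) pre-incubated 10 min at 30 °C before UDP-Gal (28 µM) plus lactose (2 mM) added; 20 min at 30 °C; UDP read by malachite green at 620 nm versus UDP standard curve, background-corrected; triplicate.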

Neisseria meningitidis [2] = assay: Inhibition of Neisseria meningitidis alpha-1,4-galactosyltransferase assessed as consumption of donor UDP-Gal by measuring turnover rate at 0.1 to 100 uM using lactose as substrate in presence of UDP-Gal measured after 20 min by malachite green dye-based assay relative to total amount of UDP-Gal used
How it was run: (§2)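 No pre-incubation: DTT-activated LgtC with MnCl2 5 mM, CIP 10 U/mL, egg-white lysozyme 1 mg/mL, 0.01% Triton, 13 mM HEPES pH 7.0, lactose 2 mM, inhibitor in DMSO (10% final); started with UDP-Gal 28 µM, 20 min at 30 °C, 20-50% donor turnover. Malachite green read at 620 nm against a UDP calibration curve, background without acceptor subtracted, % of assay window; triplicate minimum; IC50 from sigmoidal fit.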

Neisseria meningitidis [3] = assay: Inhibition of Neisseria meningitidis alpha-1,4-galactosyltransferase at 0.1 to 100 uM using lactose as substrate preincubated with compoundfollowed by substrate/UDP-Gal addition measured after 20 min by malachite green dye-based assay; how it was run: as §1
[4] = Inhibition of Neisseria meningitidis alpha-1,4-galactosyltransferase assessed as enzyme activity using lactose as substrate preincubated for 180 mins followed by lactose and UDP-Gal addition measured after 20 mins by malachite green dye-based assay
[5] = Inhibition of Neisseria meningitidis alpha-1,4-galactosyltransferase assessed as enzyme activity using lactose as substrate preincubated for 20 mins followed by lactose and UDP-Gal addition measured after 20 mins by malachite green dye-based assay
[6] = Inhibition of Neisseria meningitidis alpha-1,4-galactosyltransferase assessed as enzyme activity using lactose as substrate in presence of UDP-Gal measured after 20 min by malachite green dye-based assay; how it was run: as §2
Neisseria meningitidis [7] = assay: Inhibition of Neisseria meningitidis alpha-1,4-galactosyltransferase assessed as rate constant for enzyme activity at 4 uM using lactose as substrate preincubated with substrate measured after 20 mins in presence of UDP-Gal
How it was run: (§3)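 Activity measured at a series of inhibitor concentrations (0.5-200 µM range overall) after pre-incubation with LgtC for 0, 5, 10, 20 and 30 min, using the pre-incubation protocols (lactose 2 mM, UDP-Gal 28 µM, 20 min at 30 °C, malachite green); % of DMSO control plotted semi-logarithmically versus pre-incubation time to give kobs; kobs versus concentration gave Ki and kinact; triplicate.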

Neisseria meningitidis [8] = assay: (§4) Inhibition of Neisseria meningitidis alpha-1,4-galactosyltransferase assessed as consumption of donor UDP-Gal by measuring turnover rate at 0.1 to 100 uM using lactose as substrate preincubated with lactose for 10 mins followed by UDP-Gal addition measured after 20 mins by malachite green dye-based assay relative to total UDP-Gal used
How it was run: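 Pre-incubation 10 min at 30 °C of activated LgtC, inhibitor (10% DMSO final) and lactose 2 mM in 13 mM HEPES pH 7.0 with MnCl2 5 mM, CIP 10 U/mL, lysozyme 1 mg/mL, 0.01% Triton; reaction started with UDP-Gal 28 µM, 20 min at 30 °C; malachite green readout at 620 nm against UDP standards; triplicate.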

Neisseria meningitidis [9] = assay: (§5) Inhibition of Neisseria meningitidis alpha-1,4-galactosyltransferase assessed as enzyme activity using lactose as substrate preincubated for 0 to 30 mins measured after 20 mins in presence of UDP-Gal
[10] = as §5
Neisseria meningitidis [11] = assay: Inhibition of Neisseria meningitidis alpha-1,4-galactosyltransferase assessed as rate constant for enzyme activity at 10 uM using lactose as substrate preincubated with substrate measured after 20 mins in presence of UDP-Gal; how it was run: as §3
Neisseria meningitidis [12] = assay: Inhibition of Neisseria meningitidis alpha-1,4-galactosyltransferase assessed as rate constant for enzyme activity at 50 uM using lactose as substrate preincubated with substrate measured after 20 mins in presence of UDP-Gal; how it was run: as §3
Neisseria meningitidis [13] = assay: Inhibition of Neisseria meningitidis alpha-1,4-galactosyltransferase assessed as consumption of donor UDP-Gal by measuring turnover rate at 0.1 to 100 uM using lactose as substrate preincubated for 10 mins with UDP-Gal followed by lactose addition measured after 20 mins by malachite green dye-based assay relative to total amount of UDP-Gal used
How it was run: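 LgtC pre-incubated 10 min at 30 °C with inhibitor (DMSO, 10% final) and UDP-Gal 28 µM in 13 mM HEPES pH 7.0 with MnCl2 5 mM, CIP 10 U/mL, lysozyme 1 mg/mL, 0.01% Triton; lactose 2 mM then added, 20 min at 30 °C; malachite green absorbance at 620 nm converted via UDP calibration; triplicate.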

Neisseria meningitidis [14] = assay: Inhibition of Neisseria meningitidis alpha-1,4-galactosyltransferase assessed as consumption of donor UDP-Gal by measuring turnover rate at 0.1 to 100 uM using lactose as substrate preincubated for 180 mins followed by lactose and UDP-Gal addition measured after 20 mins by malachite green dye-based assay relative to total UDP-Gal used
Neisseria meningitidis [15] = assay: as §4, with “substrate preincubated for 10” for “substrate preincubated with lactose for 10”, “followed by substrate and UDP-Gal addition” for “followed by UDP-Gal addition”; how it was run: as §1
[16] = Inhibition of Neisseria meningitidis alpha-1,4-galactosyltransferase assessed as enzyme activity using lactose as substrate preincubated for 60 mins followed by lactose and UDP-Gal addition measured after 20 mins by malachite green dye-based assay
Bos taurus = organism: Bos taurus; assay: Inhibition of bovine beta-1,4-galactosyltransferase at 0.1 to 50 uM using UDP as substrate after 20 mins by malachite green dye-based assay
Neisseria meningitidis [17] = assay: Inhibition of Neisseria meningitidis alpha-1,4-galactosyltransferase assessed as rate constant for enzyme activity at 25 uM using lactose as substrate preincubated with substrate measured after 20 mins in presence of UDP-Gal; how it was run: as §3
Neisseria meningitidis [18] = assay: Inhibition of Neisseria meningitidis alpha-1,4-galactosyltransferase assessed as rate constant for enzyme activity at 0.5 uM using lactose as substrate preincubated with substrate measured after 20 mins in presence of UDP-Gal; how it was run: as §3
[19] = Inhibition of Neisseria meningitidis alpha-1,4-galactosyltransferase assessed as enzyme activity using lactose as substrate preincubated for 30 mins followed by lactose and UDP-Gal addition measured after 20 mins by malachite green dye-based assay
[20] = Inhibition of Neisseria meningitidis alpha-1,4-galactosyltransferase assessed as enzyme activity using lactose as substrate preincubated for 5 mins followed by lactose and UDP-Gal addition measured after 20 mins by malachite green dye-based assay
Neisseria meningitidis [21] = assay: Binding affinity to Neisseria meningitidis alpha-1,4-galactosyltransferase assessed as covalent-enzyme adduct formation at 100 uM after 20 mins by mass spectroscopy; settings: 50 uM, in the assay text read “at 50 uM” for “at 100 uM”
How it was run: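 LgtC stock without DTT activation, diluted in 13 mM HEPES pH 7.0, incubated with inhibitor (100 or 50 µM, added in DMSO; 10% final DMSO) for 20 min at 30 °C; samples injected directly for electrospray MS to detect protein-inhibitor adducts.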

Neisseria meningitidis [22] = assay: Inhibition of Neisseria meningitidis alpha-1,4-galactosyltransferase assessed as consumption of donor UDP-Gal by measuring turnover rate at 0.1 to 50 uM using lactose as substrate preincubated for 10 mins followed by lactose and UDP-Gal addition measured after 20 mins by malachite green dye-based assay relative to total UDP-Gal used; how it was run: as §1

| Structure (SMILES) | IC50 [1] [µM] | inhibition (Neisseria meningitidis [2]) [%] | inhibition (Neisseria meningitidis [3]) | IC50 [4] [µM] | IC50 [5] [µM] | IC50 [6] [µM] | K (Neisseria meningitidis [7]) [min⁻¹] | inhibition (Neisseria meningitidis [8]) [%] | Kinact (Neisseria meningitidis [9]) [min⁻¹] | Ki [10] [µM] | K (Neisseria meningitidis [11]) [min⁻¹] | K (Neisseria meningitidis [12]) [min⁻¹] | inhibition (Neisseria meningitidis [13]) [%] | inhibition (Neisseria meningitidis [15]) [%] | IC50 [16] [µM] | inhibition (Bos taurus) | K (Neisseria meningitidis [17]) [min⁻¹] | K (Neisseria meningitidis [18]) [min⁻¹] | IC50 [19] [µM] | IC50 [20] [µM] | also measured |
| --- | --- | --- | --- | --- | --- | --- | --- | --- | --- | --- | --- | --- | --- | --- | --- | --- | --- | --- | --- | --- | --- |
| O=C1/C(=C\c2cccc(OCc3ccccc3)c2)C(C(F)(F)F)=NN1c1ccccc1 | > 50 | 29 | inactive | 6 | 38 | > 100 | 0.007 | 23 | 0.104 | 46.3 | 0.011 | 0.068 | 29 | 25 to 41 | 9 | inactive | 0.033 | 0.002 | 17.6 | > 50 | inhibition (Neisseria meningitidis [14]): 19% |
| COc1ccc(/C=C2\C(=O)N(c3ccccc3)N=C2C(F)(F)F)cc1Br | 15.8 | 30 | inactive | 5.5 | 6.5 | > 50 | 0.023 | 23 | 0.0535 | 4.4 | 0.039 | 0.048 | 30 | 25 | 3.1 | inactive | 0.047 | 0.006 | 3.1 | 24 | Activity (Neisseria meningitidis [21]): Active; inhibition (Neisseria meningitidis [22]): 46% |
